81 compounds from PubChem BioAssay AID635 (SRMLSC, 2007) can be followed below.

Among all 1,300 compounds or so, about 40 (3%) were called active. How the calls were made is not given here. The list is a sample of the results. Results with a measured potency or affinity are listed apart.

This experiment is described as follows: growth inhibition of wild-type E. coli BW25113 pool, dose response, OD615 (AID 635). Conditions: pooled mutant strains; at 100 µM (top of the series). Put shortly: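 times: 20 h, 37 °C growth with compound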
For the compound `Cc1ccc2c3c1C1(C(=O)N3C(C)(C)CC2C)C(C#N)=C(N)Oc2cc(O)ccc21` (stereo unspecified), the growth inhibition is 4.82% (inactive).
As for `Brc1cccc(-c2n[nH]c(-c3ccccc3)n2)c1`, the growth inhibition is 4.22% (inactive).
Then `CCOc1ccc2nc(NC(=O)C(CC)Sc3nc(C)cc(=O)[nH]3)sc2c1` (stereo unspecified), with 0.31% (inactive); and `COc1ccc2nc(NC(=O)CSc3nnnn3C3CCCCC3)sc2c1`, with 0.18% (inactive).
Consider `CCCN(CCC)S(=O)(=O)c1ccc(C(=O)Nc2nnc(-c3cccc(OC)c3)o2)cc1`, for which the growth inhibition is -1.14% (inactive).
Turning to `COc1ccc(Cn2c(=O)sc3ccccc32)cc1`, the growth inhibition is 2.87% (inactive).
Turning to `CC1(C)CC(=O)C=C(NCCN2CCN(C(=O)Nc3ccc(Cl)c(Cl)c3)CC2)C1`, the growth inhibition is 3.54% (inactive).
Then `COc1cccc(-c2cc(C(=O)N3CC4(C)CC3CC(C)(C)C4)no2)c1` (stereo unspecified), with 0.09% (inactive); and `Cn1c(-c2ccc3c(c2)OCO3)cnc1N`, with -1.76% (active); and `OCCn1c(-c2ccc3c(c2)OCO3)csc1=Nc1ccccc1`, with -0.74% (inactive).
In the case of `CCCc1cc(C(=O)N2CCN(c3ccccc3C)CC2)cs1`, the growth inhibition was 3.4% (inactive).
Then `Cn1cccc1C(=O)Nc1nc(-c2ccccn2)cs1`, with 1.36% (inactive).
Consider `Cc1noc(C)c1S(=O)(=O)N(CCc1ccccc1)Cc1ccccc1`, for which the growth inhibition is 3.25% (inactive).
On to `CCOC(=O)c1ccc(N2C(=O)c3n[nH]c(C)c3C2c2ccc(OC)cc2OC)cc1` (stereo unspecified), for which the growth inhibition is -0.55% (inactive).
Then `CCOc1ccc(S(=O)(=O)Nc2cccc(Cl)c2)cc1`, with 12.8% (inactive); and `Cc1[nH]n2c(=O)c3c(nc2c1-c1ccc(Cl)cc1)CCC3`, with -1.19% (inactive); and `O=C(Nc1nc(SCc2ccc(F)cc2)ns1)c1ccco1`, with 8.93% (inactive).
Take `COc1ccc(C(=O)Nn2cnc3scc(-c4cccs4)c3c2=O)c(O)c1`: the growth inhibition was 0.89% (inactive).
As to `Cc1cc(=O)[nH]c(SCC(=O)Nc2nc(-c3ccccc3)cs2)n1`, the growth inhibition was 4.29% (inactive).
Consider `Cc1ccccc1OCCCN1C(=O)C(=O)c2cccc(C)c21`, for which the growth inhibition was -1.21% (inactive).
On to `Cc1ccc(C)c(N2CCN(C(=O)c3ccc(NS(=O)(=O)c4c(C)noc4C)cc3)CC2)c1`, for which the growth inhibition is 3.98% (inactive).
Then `CCc1ccc2oc(=O)cc(CN(C)Cc3ccccc3)c2c1`, with 0.54% (inactive); and `CCn1nc(-c2ccccc2)nc2c(=O)n(C)c(=O)nc1-2`, with 1.94% (inactive).
As for `N#Cc1ccc(CSc2nnc(-c3cccs3)n2-c2ccccc2)cc1`, the growth inhibition is -1.14% (inactive).
With `CCOc1ccc(N(CC(=O)Nc2cccc(Cl)c2)S(=O)(=O)c2c(C)noc2C)cc1`, the growth inhibition was 2.36% (inactive).
On to `CN1CCN(CC(=O)N2CCn3c4c(c5cc(C6CCCCC6)ccc53)CCCC42)CC1` (stereo unspecified), for which the growth inhibition was 1.85% (inactive).
Then `CCCn1nnc(NC(=O)COc2ccc(C3CCCCC3)cc2)n1`, with 6.61% (inactive).
`CN1/C(=C\C(=O)COc2ccc3c(c2)OCO3)C(C)(C)c2ccccc21`: the growth inhibition was -6.25% (inactive).
Consider `N#Cc1c(N)oc(-c2ccc3c(c2)OCO3)c1-c1ccc2c(c1)OCO2`, for which the growth inhibition is 1.41% (inactive).
In the case of `CCN(C(=O)c1ccc(C(C)(C)C)cc1)c1nnc(Cn2nnc3ccccc32)s1`, the growth inhibition is 2.41% (inactive).
With `CC1CN(c2oc(COc3ccc(Cl)cc3Cl)nc2C#N)CC(C)O1` (stereo unspecified), the growth inhibition is -5.37% (inactive).
On to `Cc1cccc(N(C)C(=O)c2cc3cc4ccc(C)cc4nc3o2)c1`, for which the growth inhibition is -7.96% (inactive).
For the compound `CCOC(=O)c1c(NS(=O)(=O)c2cccc(OC)c2)sc2c1CCC2`, the growth inhibition was 0.74% (inactive).
With `CC(=O)c1c(O)cc(C)n(Nc2nc(C)cc(C)n2)c1=O`, the growth inhibition was -5.46% (inactive).
Take `O=C(c1ccco1)N1CCN(c2c(-c3ccccc3)c3cc(Cl)ccc3[nH]c2=O)CC1`: the growth inhibition was 0.97% (inactive).
Then `O=C(Nc1nc2n(n1)C(c1ccc(Cl)cc1)CC(c1ccc(Cl)cc1)N2)c1ccco1` (stereo unspecified), with 9.43% (inactive); and `CC1CCCC(C)N1C(=O)CN1C(=O)C(C)(C)Oc2ccc(C(=O)NC3CCCCC3)cc21` (stereo unspecified), with -0.3% (inactive).
Take `COc1ccc2[nH]c3c(=O)n(CCCCC(=O)NCCN4CCCC4)c(=S)[nH]c3c2c1`: the growth inhibition was -2.44% (inactive).
`CCOC(=O)c1cnc(-n2nc(C)cc2C)nc1NCc1ccccc1`: the growth inhibition was 0.66% (inactive).
Turning to `O=c1c2c(nc3n1CCCCC3)-c1ccccc1CC21CCCC1`, the growth inhibition was -5.17% (inactive).
Then `Cc1csc(SCC(=O)Nc2nc(-c3ccccc3)cs2)n1`, with 0.45% (inactive); and `N#Cc1cn(Cc2cccc(Cl)c2)c2ccccc12`, with 7.22% (inactive); and `CC1=C(C(=O)OC2CCCCCCC2)C(c2cccc(O)c2)NC(=O)N1` (stereo unspecified), with 3.15% (inactive).
As for `CCOC(=O)c1cn(CC)c2cc(N3CCSCC3)c(F)cc2c1=O`, the growth inhibition is 3.43% (inactive).
In the case of `O=C(CSc1nnnn1C1CCCCC1)Nc1nc2c(s1)CCCC2`, the growth inhibition was -0.43% (inactive).
Turning to `O=C(COc1ccccc1)Nc1nnc(-c2ccc(Cl)s2)o1`, the growth inhibition is 2.47% (inactive).
For the compound `COc1cccc(NC(=O)N2CCN(c3cccc(C)c3C)CC2)c1`, the growth inhibition was -2.15% (inactive).
Regarding `CCCCCC(=O)Nc1ccccc1N1CCN(c2ccccc2)CC1`, the growth inhibition is 1.48% (inactive).
Take `Cc1cc(Nc2ccccc2)nc(-c2ccccc2O)n1`: the growth inhibition is 1.65% (inactive).
Take `O=C(O)c1cc(Cl)c2ccccc2c1O`: the growth inhibition was 9.52% (inactive).
With `COc1ccc(C(C)(C)C)cc1NC(=O)Nc1ccc2c(c1)OCO2`, the growth inhibition was 2.22% (inactive).
Regarding `Oc1ccccc1-c1cc(-c2ccc3c(c2)OCCO3)n[nH]1`, the growth inhibition was 5.21% (inactive).
With `CCc1ccccc1N(C)C(=O)CCc1nc(-c2ccc(C)cc2)no1`, the growth inhibition is -3.1% (inactive).
On to `Fc1ccc(Br)cc1C1C=C(c2ccc(Br)s2)Nc2ncnn21` (stereo unspecified), for which the growth inhibition is -4.11% (inactive).
For the compound `COc1ccc2[nH]c(=O)c(CN(C(=O)NC3CCCCC3)C3CCCCC3)cc2c1`, the growth inhibition is -1.14% (inactive).
Then `Cc1csc(NC(=O)c2cccc(Cn3nc(C)c(Br)c3C)c2)n1`, with 1.33% (inactive).
Then `O=c1n(Cc2ccccc2)c2cc(Cl)cnc2n1Cc1ccccc1`, with -2.48% (inactive); and `Cc1ccc(S(=O)(=O)NCCSc2nnnn2-c2cc(C)ccc2C)cc1`, with 1.62% (inactive); and `O=C(c1cccs1)N(Cc1nc2sc3c(c2c(=O)[nH]1)CCCC3)C1CCCC1`, with -3.44% (inactive).
Regarding `CCc1nc(N2CCCCC2)c2oc3ccccc3c2n1`, the growth inhibition was -3.08% (inactive).
In the case of `COc1ccc2nc(NC(=O)C3CCCN(S(=O)(=O)c4cccs4)C3)sc2c1` (stereo unspecified), the growth inhibition was -10.2% (inactive).
Turning to `CN(C1CCCCC1)S(=O)(=O)c1ccc(NC(=O)c2ccc(Br)o2)cc1`, the growth inhibition is -1.39% (inactive).
As for `CN(Cc1ccccc1)C(=O)CSc1nc2ccccc2c(=O)n1Cc1ccco1`, the growth inhibition was 4.9% (inactive).
`CCn1c2ccccc2c2nnc(SCc3ccccc3)nc21`: the growth inhibition was -4.04% (inactive).
As for `O=C(c1cc2ccccc2o1)N1CCN(c2ccccc2Cl)CC1`, the growth inhibition was -2.73% (inactive).
For `Cc1ccc(CN2C(=O)NC(=O)C3(Cc4c(nc5ccccn5c4=O)N4CCCCCC43)C2=O)cc1` (stereo unspecified), the growth inhibition is -2% (inactive).
Consider `Cc1cc(Cl)cc(C)c1OCCCCn1ccnc1`, for which the growth inhibition was 8.19% (inactive).
For the compound `CC(C)OCCCNc1ncnc2c1[nH]c1ccccc12`, the growth inhibition is 0.81% (inactive).
Regarding `Clc1ccc(OCc2nc(-c3ccccn3)n[nH]2)cc1`, the growth inhibition was 3.08% (inactive).
In the case of `CC(C)C(C(=O)NCc1ccco1)N(C(=O)CNS(=O)(=O)c1ccc(Cl)cc1)C1CCCC1` (stereo unspecified), the growth inhibition is -9.91% (inactive).
Consider `CCCCN1C(=O)C2ON(c3ccccc3C)C(c3ccco3)C2C1=O` (stereo unspecified), for which the growth inhibition is 3.87% (inactive).
Regarding `COc1ccc(Oc2cn[nH]c2-c2ccc(O)cc2O)cc1`, the growth inhibition is -1.15% (inactive).
As to `CCn1cc(C(=O)NC2CCCCC2C)c(=O)c2ccc(C)nc21` (stereo unspecified), the growth inhibition is 7.04% (inactive).
Regarding `CCn1c(CNc2cccc(Cl)c2)nnc1SCC(=O)OC1CCCCC1`, the growth inhibition was 1.08% (inactive).
On to `CC(C)c1nc(N2CCN(C(=O)c3ccco3)CC2)c2c3c(sc2n1)CCCC3`, for which the growth inhibition was 4.77% (inactive).
With `CCn1cc(C(=O)Nc2nncs2)c(=O)c2cc(F)c(N3CCN(C(=O)c4ccco4)CC3)cc21`, the growth inhibition is 15.6% (inactive).
Then `O=C(NC12CC3CC(CC(C3)C1)C2)c1ccccc1O`, with 8.6% (inactive); and `CCC(C(=O)Nc1ccccc1OC)n1c(C(=O)OC)cc2ccsc21` (stereo unspecified), with 2.88% (inactive); and `Cc1ccc2c(c1)NC(=O)C(CC(=O)NCCCN1CCN(c3cc(Cl)ccc3C)CC1)O2` (stereo unspecified), with 1.34% (inactive).
Then `COc1nnc(-c2ccc(N3CCCCC3)c(N)c2)c2ccccc12`, with 9.66% (inactive); and `Cc1cccc(Nc2nc(-c3ccccn3)cs2)n1`, with -0.44% (inactive).
